Published values pooled from the literature.
Protocols differ between the studies behind these lines.
CDK4 with cyclin D3: Cyclin-dependent kinase 4, with cyclin D3 (CDK4, Homo sapiens, UniProt P11802)
CDK4 with cyclin D1: Cyclin-dependent kinase 4, with cyclin D1 (CDK4, Homo sapiens, UniProt P11802)
CDK4: Cyclin-dependent kinase 4 (CDK4, Homo sapiens, UniProt P11802)

Compound	target	assay	setting	remaining binding [%]
c1cnn2ncc(-c3ccnc(N4CCC45COC5)n3)c2c1	CDK4 with cyclin D3	binding	1 µM	68
Cc1cnc(Nc2ccc(C(=O)N3CCC(N4CCCC4)CC3)cc2)nc1-c1cc2ccccc2s1	CDK4 with cyclin D3	binding, competition with immobilised ligand	1 µM	2.7
CC(=O)N1CCC(c2ccc(C(=O)NC3=NCCN3)cc2C(F)(F)F)CC1	CDK4 with cyclin D1	cell-free assay, competition with immobilised ligand	1 µM	94
O=C(NCC1CCOCC1)c1n[nH]cc1NC(=O)c1c(F)cccc1F	CDK4	binding, competition with immobilised ligand	1 µM	92
c1cncc(-c2cccc(Nc3nccc(NC4CCCCC4)n3)c2)c1	CDK4	binding, competition with immobilised ligand	10 µM	100
O=C(NC[C@@H]1[C@H]2CN(C(=O)OCc3cc(C(F)(F)F)cc(C(F)(F)F)c3)C[C@@H]12)c1ccc2[nH]nnc2c1	CDK4 with cyclin D1	cell-free assay, competition with immobilised ligand	1 µM	100
Nc1ncc2c(n1)-c1c([nH]c3ccc(C#CC4CC4)cc13)CCCC2	CDK4	binding, competition with immobilised ligand	1 µM	84
O=C(O)[C@@H]1[C@@H](Cn2nnc3ccccc3c2=O)CC[C@H]1C(=O)c1ccc(OCCC2CCOCC2)cc1	CDK4 with cyclin D3	cell-free assay, competition with immobilised ligand	1 µM	83
COc1ccnn2ncc(-c3ccnc(N(C)C)n3)c12	CDK4 with cyclin D1	binding	1 µM	97
O=C(c1ccc(Nc2nccc(-c3cc4ccccc4s3)n2)cc1)N1CCC(N2CCCC2)CC1	CDK4	binding, competition with immobilised ligand	1 µM	88
CNC(=O)[C@@H]1CC[C@@H](n2c(-c3ccc4cnccc4c3)nc3ccc(C(=O)NCc4cccc(C(N)=O)c4)cc32)C1	CDK4 with cyclin D1	binding, competition with immobilised ligand	1 µM	100
C[C@@H]1CCN(c2nccc(-c3cnn4ncccc34)n2)C1	CDK4 with cyclin D3	binding	1 µM	76
O=C(NCCCN1CCOCC1)c1ccc(Nc2nccc(-c3cc4ccccc4s3)n2)cc1	CDK4 with cyclin D1	binding, competition with immobilised ligand	1 µM	83
N[C@@H]1CCN(c2nccc(-c3cnn4ncccc34)n2)C1	CDK4 with cyclin D3	binding	1 µM	100
Cc1c(NC(=O)c2cc(C(N)=O)nc3cc(F)ccc23)c(C(F)(F)F)nn1Cc1ccc(C#N)cc1	CDK4 with cyclin D3	cell-free assay, competition with immobilised ligand	1 µM	81
COc1cnc(Nc2cccc(S(N)(=O)=O)c2)nc1N1CCN(c2ccccc2)CC1	CDK4 with cyclin D1	binding, competition with immobilised ligand	1 µM	78
Cc1c[nH]c2nccc(Oc3c(F)cc(Nc4cc(Cl)nc(N)n4)cc3F)c12	CDK4	cell-free assay, competition with immobilised ligand	0.1 µM	67
CN(C)c1nccc(-c2cnn3ncccc23)n1	CDK4	binding	1 µM	92
CCCOc1ccc([C@@H]2[C@@H](C(=O)O)[C@H](c3ccc4c(c3)OCO4)CN2CC(=O)Nc2c(CC)cccc2CC)cc1	CDK4	cell-free assay, competition with immobilised ligand	1 µM	84
C=CC(=O)N1CCC(C(=O)NCC(=O)N2CCN(c3nc(-c4cnc(N)nc4C(F)F)nc(N4CCOCC4)n3)CC2)CC1	CDK4	binding, competition with immobilised ligand	1 µM	92
